This note sets out measurements from ChEMBL document CHEMBL2074359, “Structural requirements for determining the substrate affinity of peptide transporters PEPT1 and PEPT2” (Pflugers Arch, 2000).

In assay [1] the target is T1, Solute carrier family 15 member 2 (Rattus norvegicus, UniProt Q63424).
T1 sequence (Q63424 whole entry): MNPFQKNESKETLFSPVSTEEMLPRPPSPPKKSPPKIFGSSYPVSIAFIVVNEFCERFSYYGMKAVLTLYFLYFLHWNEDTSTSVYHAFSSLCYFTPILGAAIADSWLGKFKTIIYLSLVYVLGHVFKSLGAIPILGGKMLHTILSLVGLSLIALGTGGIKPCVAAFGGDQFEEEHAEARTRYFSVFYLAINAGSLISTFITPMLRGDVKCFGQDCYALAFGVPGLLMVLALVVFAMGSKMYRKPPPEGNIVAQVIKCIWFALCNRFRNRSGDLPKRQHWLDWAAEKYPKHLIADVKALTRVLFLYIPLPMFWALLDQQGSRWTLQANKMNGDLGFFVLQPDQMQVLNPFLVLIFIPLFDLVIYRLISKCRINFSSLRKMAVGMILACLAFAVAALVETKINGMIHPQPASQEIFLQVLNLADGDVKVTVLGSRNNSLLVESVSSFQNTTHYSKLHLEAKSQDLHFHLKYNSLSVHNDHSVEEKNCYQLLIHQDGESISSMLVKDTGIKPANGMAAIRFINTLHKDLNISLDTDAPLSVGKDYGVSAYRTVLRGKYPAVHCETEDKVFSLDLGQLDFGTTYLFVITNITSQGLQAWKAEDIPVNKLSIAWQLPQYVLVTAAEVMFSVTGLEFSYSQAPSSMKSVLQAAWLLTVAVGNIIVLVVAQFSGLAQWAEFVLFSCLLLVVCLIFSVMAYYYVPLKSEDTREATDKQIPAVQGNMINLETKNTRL
The assay can be described thus: TP_TRANSPORTER: inhibition of Gly-Sar uptake in PEPT2-expressing LLC-PK1 cells. In kind it is functional, cell-based. The procedure, abridged:
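LLC-PK1 cells stably carrying rat PEPT2 cDNA, grown 6 days in DMEM with 10% FBS. Monolayers were incubated 15 min at 37°C with [14C]glycylsarcosine (20 µM, pH 6.0) alone or with inhibitor, mostly 1–10000 µM. Uptake was normalized to Bradford protein, with control as 100%. IC50 came from nonlinear regression and Ki from Cheng–Prusoff. Two monolayers per concentration, four for control.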

The target of assay [2] is T2, Solute carrier family 15 member 1 (Rattus norvegicus, UniProt P51574).
T2 sequence (P51574 whole entry): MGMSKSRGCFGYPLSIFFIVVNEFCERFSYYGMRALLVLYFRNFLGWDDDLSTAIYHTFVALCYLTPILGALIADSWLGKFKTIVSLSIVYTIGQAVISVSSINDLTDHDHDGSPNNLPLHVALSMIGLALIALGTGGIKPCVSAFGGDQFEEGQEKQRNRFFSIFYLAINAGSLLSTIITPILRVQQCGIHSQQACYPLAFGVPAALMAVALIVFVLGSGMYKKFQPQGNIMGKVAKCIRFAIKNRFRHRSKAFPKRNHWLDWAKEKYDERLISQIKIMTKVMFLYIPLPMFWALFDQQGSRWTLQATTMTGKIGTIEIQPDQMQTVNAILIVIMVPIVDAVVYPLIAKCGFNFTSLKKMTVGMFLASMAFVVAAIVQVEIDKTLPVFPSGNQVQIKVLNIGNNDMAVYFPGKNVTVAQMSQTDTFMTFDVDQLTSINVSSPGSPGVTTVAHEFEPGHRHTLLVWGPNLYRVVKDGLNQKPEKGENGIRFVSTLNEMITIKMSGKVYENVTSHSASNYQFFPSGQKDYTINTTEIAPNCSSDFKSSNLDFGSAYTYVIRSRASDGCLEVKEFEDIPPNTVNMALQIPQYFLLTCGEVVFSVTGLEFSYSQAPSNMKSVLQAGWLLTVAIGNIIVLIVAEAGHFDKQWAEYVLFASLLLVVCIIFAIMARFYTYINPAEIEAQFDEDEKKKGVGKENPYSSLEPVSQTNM
The assay can be described thus: TP_TRANSPORTER: inhibition of Gly-Sar uptake in PEPT1-expressing LLC-PK1 cells. It is filed as functional, cell-based. The procedure, abridged: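 LLC-PK1 cells stably carrying rat PEPT1 cDNA, grown 6 days in DMEM with 10% FBS. Monolayers were incubated 15 min at 37°C with [14C]glycylsarcosine (20 µM, pH 6.0) alone or with inhibitor, mostly 10–20000 µM. Uptake was normalized to Bradford protein, with control as 100%. IC50 came from nonlinear regression and Ki from Cheng–Prusoff. Two monolayers per concentration, four for control.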

Peptide text beside a SMILES is read from it. Some results are limits rather than exact numbers.

A word on the Ki: it is the dissociation constant of the complex between target and ligand, obtained from inhibition or displacement. Low readings indicate tighter binding, high ones weaker binding. As for `NCC(=O)N[C@@H](Cc1ccc(O)cc1)C(=O)O` (H-Gly-Tyr-OH), the values for the Ki in assay [1] and in assay [2] were 14 µM and 210 µM, respectively.

Regarding `NCC(=O)CCC(=O)O` [AMINOLEVULINIC ACID], the Ki amounted to 230 µM in assay [1] and 2200 µM in assay [2].

For the compound `N[C@@H](CC(=O)O)C(=O)NCC(=O)O` (H-Asp-Gly-OH), the Ki worked out at 46 µM in assay [1] and 830 µM in assay [2].

In the case of `NCC(=O)N[C@@H](Cc1c[nH]c2ccccc12)C(=O)O` (H-Gly-Trp-OH), the Ki is 7 µM in assay [1] and 1400 µM in assay [2].

As to `CC(C)C[C@H](NC(=O)CN)C(=O)O`, the Ki stood at 6 µM in assay [1] and 110 µM in assay [2].

As for `NCC(=O)NCC(=O)N[C@@H](Cc1ccccc1)C(=O)O` (H-Gly-Gly-Phe-OH), the Ki was found to be 29 µM in assay [1] and 610 µM in assay [2].

As to `CC(C)C[C@H](NC(=O)CN)C(=O)N[C@@H](Cc1ccc(O)cc1)C(=O)O` (H-Gly-Leu-Tyr-OH), the inhibitory constant (Ki) was determined as 8 µM in assay [1] and 190 µM in assay [2].

Turning to `N[C@@H](Cc1ccccc1)C(=O)NCC(=O)O` (H-Phe-Gly-OH), the Ki turned out to be 7 µM in assay [1] and 220 µM in assay [2].

In the case of `NCCCC[C@H](NC(=O)[C@@H](N)CCCCN)C(=O)O`, the Ki in assay [1] was found to be 96 µM; in assay [2], 8000 µM.

Regarding `NCC(=O)N[C@@H](Cc1c[nH]cn1)C(=O)O` (H-Gly-His-OH), the figures for the Ki in assay [1] and in assay [2] were 39 µM and 1400 µM, respectively.

Take `NCC(=O)N[C@@H](CC(=O)O)C(=O)O` (H-Gly-Asp-OH): the Ki in assay [1] stood at 60 µM; in assay [2] it was 300 µM.

Regarding `NCC(=O)N[C@@H](CC(N)=O)C(=O)O` (H-Gly-Asn-OH), the Ki in assay [1] worked out at 22 µM; in assay [2], 270 µM.

As for `O=C(O)CNC(=O)[C@@H]1CCCN1` (H-Pro-Gly-OH), the results for the Ki in assay [1] and in assay [2] were 2000 µM and 13000 µM, respectively.

Turning to `NCCC(=O)N[C@@H](Cc1cnc[nH]1)C(=O)O` [CARNOSINE], the figures for the inhibitory constant (Ki) in assay [1] and in assay [2] were 66 µM and 8000 µM, respectively.

Regarding `NCC(=O)NCC(=O)O` (H-Gly-Gly-OH), the inhibition constant (Ki) in assay [1] is 42 µM; in assay [2], 860 µM.

As for `CSCC[C@H](N)C(=O)N[C@@H](C)C(=O)O` (H-Met-Ala-OH), the figures for the Ki in assay [1] and in assay [2] were 17 µM and 150 µM, respectively.

Take `NCCCCCCCC(=O)O`: the inhibitory constant (Ki) in assay [1] came to 7900 µM; in assay [2], 4400 µM.

Turning to `CC(C)C[C@H](NC(=O)[C@@H](O)[C@H](N)Cc1ccccc1)C(=O)O` [UBENIMEX], the Ki in assay [1] stood at 18 µM; in assay [2], 1500 µM.

For `N[C@@H](CC(=O)O)C(=O)N[C@@H](CC(=O)O)C(=O)O` (H-Asp-Asp-OH), the Ki in assay [1] is 150 µM; in assay [2], 990 µM.

Consider `NCCCC[C@H](NC(=O)CN)C(=O)O` (H-Gly-Lys-OH), for which the results for the Ki in assay [1] and in assay [2] were 210 µM and 2200 µM, respectively.

`CSCC[C@H](NC=O)C(=O)N[C@@H](C)C(=O)O` (HELM PEPTIDE1{[O=C[*:2]].M.A}$$$$V2.0): the Ki in assay [1] amounted to 10000 µM; in assay [2] it was 24000 µM.

For the compound `NCC(=O)N[C@@H](Cc1ccccc1)C(=O)O` (H-Gly-Phe-OH), the figures for the Ki in assay [1] and in assay [2] were 8 µM and 170 µM, respectively.

With `NCC(=O)NCC(=O)NCC(=O)O` [GLYCYLGLYCYLGLYCINE], the Ki in assay [1] came out at 160 µM; in assay [2], 1300 µM.

`CNCC(=O)NCC(=O)O`: the inhibition constant (Ki) in assay [1] turned out to be 2200 µM; in assay [2], 13000 µM.

With `C[C@H](N)C(=O)Nc1ccc([N+](=O)[O-])cc1`, the Ki was found to be 29 µM in assay [1] and 61 µM in assay [2].

Take `N[C@@H](CC(=O)NCC(=O)O)C(=O)O`: the Ki is 28000 µM in assay [1] and > 50000 µM in assay [2].

Turning to `NCCCC[C@H](N)C(=O)NCC(=O)O` (H-Lys-Gly-OH), the inhibition constant (Ki) in assay [1] amounted to 21 µM; in assay [2], 910 µM.
